# Sampled rows, rich in hits. Any-hit rate of the full collection: about 3.9%.
# AHR act: activates the human aryl hydrocarbon receptor. P35869. AHR-responsive luciferase reporter cells, luminescence. activation, % at 5 µM. actives 2.5% (n = 320,000). AID 2796; in the data active means activation above about 47%;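 further: 0% = vehicle wells and 100% = reference agonist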
# Target sequence (P35869 whole entry, looked up): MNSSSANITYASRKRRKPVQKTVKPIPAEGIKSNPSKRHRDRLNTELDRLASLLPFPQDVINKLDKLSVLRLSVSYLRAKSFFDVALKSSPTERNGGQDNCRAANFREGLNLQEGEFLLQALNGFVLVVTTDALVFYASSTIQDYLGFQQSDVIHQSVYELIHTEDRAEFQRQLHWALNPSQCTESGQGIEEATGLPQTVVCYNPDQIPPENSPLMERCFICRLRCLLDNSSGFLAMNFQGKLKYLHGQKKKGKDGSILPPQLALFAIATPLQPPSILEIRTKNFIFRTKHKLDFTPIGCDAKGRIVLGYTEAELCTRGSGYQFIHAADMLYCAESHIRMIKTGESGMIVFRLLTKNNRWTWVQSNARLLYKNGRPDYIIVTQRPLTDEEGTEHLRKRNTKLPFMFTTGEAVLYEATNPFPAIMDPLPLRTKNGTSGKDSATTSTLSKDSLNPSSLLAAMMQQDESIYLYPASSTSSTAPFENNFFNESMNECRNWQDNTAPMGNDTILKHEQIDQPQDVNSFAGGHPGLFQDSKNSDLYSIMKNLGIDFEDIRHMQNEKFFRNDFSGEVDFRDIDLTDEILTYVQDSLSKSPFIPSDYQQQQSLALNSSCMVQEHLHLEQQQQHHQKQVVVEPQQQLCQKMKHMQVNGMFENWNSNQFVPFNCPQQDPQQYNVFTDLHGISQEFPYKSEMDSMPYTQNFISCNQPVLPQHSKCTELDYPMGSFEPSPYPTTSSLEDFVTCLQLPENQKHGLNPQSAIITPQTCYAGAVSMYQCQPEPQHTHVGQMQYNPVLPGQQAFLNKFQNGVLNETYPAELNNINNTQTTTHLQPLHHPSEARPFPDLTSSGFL
# SR-BI HDL uptake: blocks mouse SR-BI lipid uptake from DiI-HDL; Q61009; ldlA[mSR-BI] CHO cells, DiI-HDL uptake fluorescence, 3 h; inhibition, % at 12.5 µM; actives 0.96% (n = 320,000);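 active means mean replicate inhibition of at least 70% and a set share of replicates each scoring 70 or more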;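 further: 0% = median of neutral control wells and 100% = median of positive control wells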
# HIF act: HIF pathway transcriptional activation; U2OS HRE-luciferase reporter, luminescence; normalized: DMSO 0%, desferrioxamine 100%; activation, % at 7.5 µM (by protocol); actives 0.32% (n = 300,000);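 active means mean activation of at least 10% of the iron chelator positive control signal, with at least half of replicates also reaching 10%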
# SR-BI DiI-HDL act: enhances SR-BI lipid uptake from DiI-HDL; CHO ldlA[mSR-BI] cells, DiI-HDL uptake fluorescence, 3 h; 100 = double the neutral-control signal; activation, % at 12.5 µM; actives 0.096% (n = 320,000); AID 504775;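 active means mean replicate activation of at least 60% and every replicate at or above 60%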;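 further: 0% = median plate neutral-control signal and 100% = twice that signal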
#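 Test system: SR-BI-overexpressing, LDLR-lacking CHO cells; Also added: labelled HDL, 10 µg/mL; Measured by: bottom-read cell fluorescence after medium removal, ex 550/em 595 nm; Timing: 3 h uptake period with compound, 37 °C; Buffer or medium: F12, 0.5% BSA, 25 mM HEPES; Doses: single compound concentration, delivered by pin transfer.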
# GAA850 FXN act: increases GAA850 frataxin promoter reporter activity | activation, % at 6 µM | AID 540364 | HEK293 lucGAA850 FXN promoter luciferase reporter, 24 h; percent of 10 µM SAHA response | actives 0.56% (n = 360,000);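 active means activation above the average of all compounds screened plus 3 SD, cutoff fixed separately per campaign, cut at about 7.5% in these data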;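 further: 0% = DMSO wells and 100% = 10 µM SAHA wells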
# ABCB6 inh 2: blocks the human ABCB6 transporter; AID 602162; K562-ABCB6 porphyrin accumulation, flow cytometry, 1 h; stronger effect = lower value; fluorescence ratio to DMSO, % at 10 µM; actives 0.19% (n = 360,000);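 active means fluorescence ratio to DMSO below 75%, the collection mean minus 3 SD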;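 further: signal is porphyrin accumulated inside mitochondria; 100% equals median channel fluorescence of DMSO control wells; lower ratio means ABCB6 inhibition with less porphyrin fluorescence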
# ABCB6 blocker 1: human ABCB6 transporter inhibition; ratio response (% of DMSO), % at 10 µM; AID 602430; K562-ABCB6 porphyrin accumulation, flow cytometry, 1 h; stronger effect = lower value; 700 tested, under 10 active; shares compounds with ABCB6 inh 2;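 active means repeat-averaged ratio response below 75% of DMSO, the collection mean minus 3 SD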;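 further: median porphyrin fluorescence at 575 nm with 488 nm excitation from mitochondria; lower ratio means less porphyrin signal so ABCB6 inhibition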
# K562 vector FC: counter-screen for ABCB6 inhibitors: effect in vector-only K562 cells. shares compounds with ABCB6 inh 2. K562 empty-vector cells, flow cytometry fluorescence, 1 h. percent response (fluorescence), % at 100 µM. 25 tested, under 10 active. AID 624484;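 active means compounds whose half-maximal effective concentration is below 100 µM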
# Active calls of the source: *; x = no result shown.
SMILES,AHR act,SR-BI HDL uptake,HIF act,SR-BI DiI-HDL act,GAA850 FXN act,ABCB6 inh 2,ABCB6 blocker 1,others
CCN(CC)CCN(C(=O)/C=C/c1cccs1)c1nc2ccc(Cl)cc2s1,4,8,0,x,2,99,x,
COc1ccc(N(C(=O)COc2ccc(F)cc2)S(=O)(=O)c2ccc(C)cc2)cc1,0,-35,0,35,1,101,x,
CCOC(=O)/C=C/[C@H]1CC2(CCO1)SCCCS2,2,-7,x,7,4,98,x,
CCCC(=O)Nc1ccc(Cl)c(NC(=O)c2ccco2)c1,0,29,x,-29,-2,89,x,
CC1(C(=O)NS(=O)(=O)c2ccc(Cl)cc2)CCN1C(=O)C1(c2ccc(Cl)cc2)CCC1 (centres undefined),x,x,x,x,1,97,99,
CN1C(=O)c2ccc(C(=O)Nc3ccc4c(c3)OCO4)cc2C1=O,14,10,0,-10,0,95,x,
Cc1ccc(Cn2nnc3c(=O)[nH]c(C4CCN(C(=O)c5cccs5)CC4)nc32)cc1,2,-13,0,13,-1,100,98,
Cc1c(C(=O)Nc2ccc(OC(F)(F)F)cc2)sc2nc3n(c(=O)c12)CCC3,-6,18,0,-18,1,66*,98,
CCCCn1c(N)c(N(CCOC)C(=O)CSCc2ccccc2C)c(=O)[nH]c1=O,0,-12,0,12,-1,93,x,
N#CCCSCc1ccc(C(=O)O)o1,2,-20,0,20,3,68*,99,
CCC(=O)Nc1ccc(NC(=S)NC(=O)/C=C/c2ccccc2)cc1,7,23,-2,-23,-2,98,x,
COc1ccccc1Nc1cc(C(=O)NC2CCCC2)c2ccccc2n1,19,66,0,-66,-2,99,x,
O=C(Nc1cccc2cccnc12)c1ccc2c(c1)OCCO2,23,4,2,-4,4,43*,97,
CC(C)(C(=O)N1CCC1(C)C(=O)NS(=O)(=O)c1cccc(Cl)c1)c1ccccc1 (centres undefined),x,x,x,x,0,98,101,
CCOc1ccccc1C=NNC(=O)c1cccc2ccccc12,x,66,x,-66,2,97,x,
N#CC1=C(N)Nc2ncnn2C1c1ccccc1 (centres undefined),4,x,0,x,x,x,x,
O=C(O)c1cc(N2CCOCC2)nc2ccccc12,0,-7,-6,7,2,98,x,
Cc1ccc(C(=O)N=c2sccn2C)o1,-8,-45,1,45,3,104,x,
Cc1cccc(N2CN=c3s/c(=C\c4ccccn4)c(=O)n3C2)c1,-1,40,3,-40,-1,97,x,
Cc1sc(NC(=O)CN2CCCC2)nc1-c1ccc2c(c1)CCN2C(=O)c1ccc(F)cc1,1,x,0,x,-1,98,x,
Fc1ccc(CNc2ncnc3cc(Cl)ccc23)cc1,28,11,-2,-12,-1,9.0*,100,
CC(=O)c1cccc(-c2ccnc3c2CC(C(=O)Nc2cccc(Oc4ccccc4)c2)O3)c1 (centres undefined),x,x,x,x,-2,99,101,
COc1ccc(C(=O)COc2ccccc2C(N)=O)cc1,3,13,1,-13,1,95,x,
COc1ccc(NC(=O)c2nc(S(=O)(=O)Cc3cccc(C)c3)ncc2Cl)c(OC)c1,3,-7,-2,7,2,151,x,K562 vector FC=271
Cc1nnc(NC(=O)c2nc(S(=O)(=O)Cc3ccccc3)ncc2Cl)s1,1,-12,-3,12,-6,113,x,K562 vector FC=214
SMILES,AHR act,SR-BI HDL uptake,HIF act,SR-BI DiI-HDL act,GAA850 FXN act,ABCB6 inh 2,ABCB6 blocker 1,others
Cc1ccccc1OCCNC(=O)CSc1ccc(C(F)(F)F)cc1[N+](=O)[O-],3,-5,-1,5,1,70*,99,
O=C(Nc1ccc(-n2nncc2-c2ccco2)cc1)c1cccc(F)c1,-2,14,0,-14,-2,58*,99,
COc1ccc(OC)c(/C=N\NC(=O)c2cc3c(ccc4ccccc43)o2)c1,20,47,0,x,-1,96,x,
COc1cccc(-c2nnc(SCC3CNC(=O)O3)n2-c2ccc(Cl)cc2)c1 (centres undefined),1,6,1,-6,2,67*,99,
CC1CN(C(=O)[C@@H]2CCCN2S(=O)(=O)c2ccc(Cl)cc2)CC(C)O1 (some centres undefined),x,-12,x,12,-1,102,x,
COc1cc(C2=NOC(C(=O)N3CCCc4ccccc43)C2)cc(OC)c1OC (centres undefined),1,82*,0,-82,0,64*,100,
O=C(O)CCSc1nnc(COc2ccc([N+](=O)[O-])cc2)n1-c1ccccc1,0,-19,2,19,0,101,x,
CC1CCN(c2ccc3nnc(CCC(=O)N4CCCCC4)n3n2)CC1,0,5,0,-5,2,98,100,
CS(=O)(=O)c1ccc(Cl)c(NC(=O)CCl)c1,0,-9,-2,9,3,98,x,
Cc1cccc(C(C)C)c1NC(=O)CSc1ncnc2[nH]ncc12,1,-9,x,9,3,88,x,
Cc1ccc(-c2nnc(N)s2)cc1,7,-11,1,11,5,69*,103,
Cc1ccc(-n2nc3c(c2NC(=O)C2CCCC2)CS(=O)(=O)C3)cc1,2,x,0,x,1,10*,95,
O=C(CSc1nnc(-c2ccc(F)cc2)o1)Nc1ccc(S(=O)(=O)N2CCCCCC2)cc1,-2,14,-1,-14,5,31*,98,
Cc1ccc(/C=N/NC(=O)c2nn(C)cc2Cl)cc1,10,-41,2,41,6,99,x,
COc1cccc(-c2nnc(SCC(=O)N3CCCC3=O)n2-c2ccccc2)c1,16,1,x,-1,0,100,x,
Cc1ccccc1CS(=O)(=O)c1ncc(Cl)c(C(=O)Nc2ccc(F)cc2)n1,18,-4,-3,4,-6,36*,x,K562 vector FC=299
